This is an account of results in ChEMBL document CHEMBL1275419, “The thymidine-dependent small-colony-variant phenotype is associated with hypermutability and antibiotic resistance in clinical Staphylococcus aureus isolates” (Antimicrob Agents Chemother, 2008).

The source made the active and inactive calls. The rule behind the calls is not given here.

Assay type in all cases: functional, organism-based
The test system of assay [1] is Staphylococcus aureus. Kind of assay: Antibacterial activity against normal-colony variant Staphylococcus aureus derived from cystic fibrosis patient assessed as resistant isolates at 37 degC after 24 hrs by disk diffusion method. Put shortly:
(§1)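 Disk diffusion per CLSI guidelines (fosfomycin per French CA-SFM guidelines). NCV isolates tested on plain Mueller-Hinton agar and incubated 24 h at 37°C. Isolates scored susceptible or resistant per agent.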

Assay [2] has as its system Staphylococcus aureus. Kind of assay: Antibacterial activity against normal-colony variant Staphylococcus aureus derived from non cystic fibrosis patient assessed as resistant isolates at 37 degC after 24 hrs by disk diffusion method. The method, boiled down:
as §1

Assay [3] deals with Staphylococcus aureus. Kind of assay: Antibacterial activity against thymidine-dependent small-colony variant Staphylococcus aureus derived from cystic fibrosis patient assessed as resistant isolates at 37 degC after 24 hrs by disk diffusion method. The method, boiled down:
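Disk diffusion per CLSI guidelines (fosfomycin per French CA-SFM guidelines). Thymidine-dependent SCVs cannot grow without thymidine, so they were tested on Mueller-Hinton agar with 5% defibrinated sheep blood and incubated 24 h at 37°C. Isolates scored susceptible or resistant per agent.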
In general terms: In agar diffusion tests the substance spreads into inoculated agar from a disc or well.

For `O=C(O)c1cn(C2CC2)c2cc(N3CCNCC3)c(F)cc2c1=O`, the result in the assay with Staphylococcus aureus [1] and in the assay with Staphylococcus aureus [2] was Active. Further, the result in the assay on Staphylococcus aureus [3] was inactive.

On to `CC[C@H]1OC(=O)[C@H](C)[C@@H](O[C@H]2C[C@@](C)(OC)[C@@H](O)[C@H](C)O2)[C@H](C)[C@@H](O[C@@H]2O[C@H](C)C[C@H](N(C)C)[C@H]2O)[C@](C)(O)C[C@@H](C)C(=O)[C@H](C)[C@@H](O)[C@]1(C)O`, for which the outcome in the assay on Staphylococcus aureus [1] and with Staphylococcus aureus [2] was Active. In the assay on Staphylococcus aureus [3], the outcome was inactive.

In the case of GENTAMICIN, the result in the assay on Staphylococcus aureus [1] and with Staphylococcus aureus [2] was Active. In addition, the outcome with Staphylococcus aureus [3] was inactive.

`C[C@@H]1O[C@@H]1P(=O)(O)O`: the result in the assay with Staphylococcus aureus [1] and in the assay with Staphylococcus aureus [2] was Active. The outcome in the assay with Staphylococcus aureus [3] was inactive.

`CO[C@H]1/C=C/O[C@@]2(C)Oc3c(C)c(O)c4c(O)c(c(/C=N/N5CCN(C)CC5)c(O)c4c3C2=O)NC(=O)/C(C)=C\C=C\[C@H](C)[C@H](O)[C@@H](C)[C@@H](O)[C@@H](C)[C@H](OC(C)=O)[C@@H]1C`: the outcome in the assay on Staphylococcus aureus [1] and in the assay with Staphylococcus aureus [2] was Active. In the assay on Staphylococcus aureus [3], the result was inactive.
